Experimental data taken from ChEMBL document CHEMBL4513216, “Probing the Open Global Health Chemical Diversity Library for Multistage-Active Starting Points for Next-Generation Antimalarials” (ACS Infect Dis, 2020).

Assay: Toxicity liver stage against HepG2, at 10uM
Type: cell-based
Parameters: test concentration 10 uM, cell line HepG2-A16-CD81EGFP
Details: human, HepG2-A16-CD81EGFP cells; read-out: INHIBITION
Procedure, shortened: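 Uninfected HepG2-A16-CD81EGFP cells, 3 × 10^3 per well, 1536-well, plated on prespotted compound at 10 μM final, parasite-free screening media added to match infected plates; puromycin 10 μM positive, DMSO 0.5% negative; run in parallel with 48 h PbLuc assay at 37 °C, 5% CO2; viability by CellTiter-Glo luminescence, normalized to controls.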

In order of rising cytotoxicity at 10 µM:
1. O=S(=O)(NC[C@]12COC[C@H]1CN(c1ncc(F)cn1)C2)C1CC1  -128%
2. CCOCc1cnc2n1CCN(C(=O)c1cccc3c1OCCO3)C2C (stereo not given)  -98.2%
3. CN(C)C(=O)NCC1CC2(CO1)CN(c1nncs1)C2 (stereo not given)  -96.3%
4. CN(C)[C@@H]1CCN(C(=O)c2cccn2C)[C@H]1Cc1cnn(C)c1  -74.6%
5. O=C1NC2(CCN(c3ncccn3)CC2)CC1c1cccnc1 (stereo not given)  -71.4%
6. CCOCCN1CCN(C=C2NN=C(c3occc3C)O2)CC1  -50.4%
7. COC(=O)c1ccc2ccn(CC3CCNC3)c(=O)c2c1 (stereo not given)  -28%
8. COCCC(=O)N1CCCC1c1nc(O)cc(C(C)C)n1 (stereo not given)  -26.4%
9. CC(C)(C)c1cnc(CN2CCN(c3ncccn3)CC2)o1  -18.1%
10. Cc1cc(C(C)NC(=O)N2CCC(n3cncn3)CC2)c(C)s1 (stereo not given)  -15.9%
11. Cc1nc(-c2ccsc2)ccc1C(=O)NC(C)CN1CCOCC1 (stereo not given)  -13.8%
12. CCc1ccc(CN(Cc2ccco2)C(C)C(C)C)nc1 (stereo not given)  -13.5%
13. Cc1cc(C)n(C2CN(CC(O)COc3ccc(F)cc3)C2)n1 (stereo not given)  -10.5%
14. O=C(c1ccc2nccnc2c1)N1CCN(CCO)[C@@H]2CS(=O)(=O)C[C@@H]21  -10.4%
15. CN(CC(=O)NS(=O)(=O)c1cccs1)Cc1ccccc1  -9.71%
16. Cc1nc(C)n(CC2CCCN(c3ccc(C#N)cn3)C2)n1 (stereo not given)  -9.67%
17. CC1CCCN1C1CCN(C(=O)c2cccc(-c3ccoc3)c2)CC1 (stereo not given)  -9.63%
18. O=C(COc1ccccc1C(F)(F)F)NCCNC(=O)c1ccccc1  -9.53%
19. Cc1cn2c(n1)CCC(NC(=O)c1ccc(OCC3CC3)nc1)C2 (stereo not given)  -9.47%
20. CCc1nnc2n1CCN(C(=O)C(C)COCc1ccccc1)C2 (stereo not given)  -9.46%
21. CC1CCN(CCNC(=O)C(C)n2cncn2)CC1 (stereo not given)  -9.12%
22. CSc1ccccc1C(=O)N(C)C1CCCN(CCc2ccccc2)C1 (stereo not given)  -8.52%
23. O=C(c1cnccn1)N1CCN(Cc2cscn2)CC1  -8.36%
24. Cn1c(CN2CCCCC2)nnc1C1CCN(c2nccc(N)n2)CC1  -7.98%
25. Cc1ccc(-c2cc(C(=O)NCCN3CCCS3(=O)=O)[nH]n2)cc1  -7.57%
26. Cc1[nH]ncc1C(=O)N1CCCC(c2cc(C(F)(F)F)[nH]n2)C1 (stereo not given)  -7.2%
27. NC(=O)COc1ccc(CN2CC[C@@]3(O)CCCC[C@H]3C2)cc1Cl  -6.87%
28. Cc1ccc(C)c(-n2cc(CN3CC[C@@H](O)C3)c(-c3ccccc3)n2)c1  -6.77%
29. FC(F)Oc1ccc(CN2CCOC3(CCOCC3)C2)cc1Cl  -6.58%
30. Cc1cc(CNC(=O)c2ccno2)c(C)o1  -6.39%
31. Cc1noc(C)c1C(=O)N(C)Cc1nc(-c2ccccn2)no1  -6.23%
32. O=C1COc2cc(C(=O)NS(=O)(=O)c3ccc(F)cc3F)ccc2N1  -6.21%
33. Cc1cc(CNCC2CNc3ccnn3C2)no1 (stereo not given)  -6.06%
34. Cc1nccc([C@@H]2C[C@@H]3CCN(S(=O)(=O)C4CC4)C[C@H]3O2)n1  -5.9%
35. O=C(NC[C@H]1CCCC[C@H]1O)c1ccc2nc(-c3ccco3)[nH]c2c1  -5.78%
36. Cc1c(Cl)cccc1NC(=O)N1CCN(Cc2ccccn2)CC1  -5.55%
37. CN(Cc1ccco1)C(=O)C1CSCN1C(=O)c1cccnc1 (stereo not given)  -5.28%
38. CC(C)(N)c1cn([C@@H]2c3ccccc3C3(CCNCC3)[C@H]2O)nn1  -4.67%
39. CC(C)C(C(=O)N1CCN(c2nccs2)CC1)n1cncn1 (stereo not given)  -4.35%
40. CC(Oc1ccccc1C(F)(F)F)C(=O)NCCC(=O)N(C)C (stereo not given)  -4.25%
41. COc1ccccc1CC(=O)NC(CC(=O)O)c1ccc(F)cc1 (stereo not given)  -4.24%
42. CNC(=O)c1nnn(-c2ccccc2F)c1-c1ccccn1  -4.21%
43. CCCn1nnc(NCc2ccc(-c3ccc(Br)cc3)o2)n1  -4.11%
44. N[C@@H]1CC[C@@H](Nc2nccc(CCC(F)(F)F)n2)C1  -3.73%
45. O=C(NCC1CCCOC1)c1ccc(-c2cccs2)[nH]c1=O (stereo not given)  -3.67%
46. O=C(c1ccncc1)N1CCC2(CC1)CCN(Cc1ccccn1)C2=O  -3.18%
47. CCCOCC1CCN(C(=O)c2cnc(C)nc2O)C1 (stereo not given)  -3.15%
48. CCOc1ccccc1C(=O)N1CCn2c(nnc2C(F)(F)F)C1  -2.99%
49. Cc1ccc(CNC(C)c2ccc(N3CCN(C)CC3)c(F)c2)o1 (stereo not given)  -2.76%
50. CC1CCN(CC(O)CN2CCn3c(nnc3C3CC3)C2)CC1 (stereo not given)  -2.22%
51. C=C(C)CN1CCC(c2n[nH]c(C3CC3)n2)CC1  -1.92%
52. Cc1ccc(NC(=O)CN2CCC(OCC3CCCO3)CC2)c(C)c1 (stereo not given)  -1.7%
53. Cc1[nH]c(=O)[nH]c(=O)c1CN1CCCC(CCc2ccc(F)cc2F)C1 (stereo not given)  -1.64%
54. CCC(CC)NC(=O)NCc1ccnc(-n2ccnc2C)c1  -1.21%
55. CNC(=O)N1CCOC(C)(c2cnn(C)c2)C1 (stereo not given)  -0.717%
56. Cc1cc(NC(=O)C(C)N2CCN(c3nc(C)cs3)CC2)on1 (stereo not given)  -0.71%
57. CCCNC(=O)c1[nH]nc(C2CC2)c1Br  -0.587%
58. CCOCC(=O)N1CCC2(CC1)COCCN2CCN(C)C  -0.464%
59. CCS(=O)(=O)N1CCC2(CC(=O)N(c3cncnc3)C2)C1 (stereo not given)  -0.298%
60. O=C(NCC1CCN(CCc2ccccc2)C1)NCC1(O)CCC1 (stereo not given)  -0.128%
61. COCCN1CCc2ncc(CN(C)C)n2CC1  -0.0807%
62. CN1CCCC1CCNC(=O)Nc1ccccc1 (stereo not given)  0.238%
63. COc1ccc2cccc(CC(=O)NCc3nccc(N)n3)c2c1  0.684%
64. CN(C)Cc1nnc(C2CCCN(c3nc(C(N)=O)cs3)C2)n1C (stereo not given)  1.05%
65. CCOC(C)c1nc(CN2CCC(NC(C)C)CC2)cs1 (stereo not given)  1.1%
66. COc1ccc(OC)c(-n2nnnc2SCC2CCCN(C)C2)c1 (stereo not given)  1.28%
67. O=C(NC1CC1)N1CC[C@@H](O)[C@@H]1Cc1ccccc1  1.91%
68. CCc1cn[nH]c1C1CCN(C(=O)c2cccc(O)c2C)CC1  2.28%
69. Cc1nccc(NCc2cc3n(n2)CCCN(S(C)(=O)=O)C3)n1  2.35%
70. CO[C@@H]1CC[C@H]2[C@H]1OCCN2S(=O)(=O)C1CC1  2.6%
71. Cc1ccccc1C(C(=O)N(Cc1cnn(C)c1)CC(C)C)N(C)C (stereo not given)  2.66%
72. O=C(NCc1nncn1C1CCCCC1)C1COc2ccccc2O1 (stereo not given)  2.83%
73. c1cncc(-c2c[nH]c([C@@H]3COCCN3Cc3ccncc3)n2)c1  3.25%
74. O=C(NCc1ccccn1)c1cncc(C2CCCN2)n1 (stereo not given)  3.6%
75. CC(C)NC(=O)[C@]12COC[C@H]1CN(Cc1cnn(C)c1)C2  3.63%
76. C[C@H]1C[C@H]2CN(C(=O)C3=CCCC3)CC[C@H]2O1  3.76%
77. COC(=O)NCC(=O)NC1(C)CCc2ccccc2C1 (stereo not given)  4.29%
78. COc1ccccc1[C@@H]1CN(C(=O)c2csc(C)n2)C[C@H]1C(=O)O  4.98%
79. CC(C)CC(C#N)NC(=O)COC1CCCCC1 (stereo not given)  5.42%
80. CN(C)C(=O)CO[C@@H]1CC[C@H]2[C@H]1OCCN2c1ncc(F)cn1  5.44%
81. CCc1cnccc1C(=O)Nc1ccc(C(N)=O)nc1  5.44%
82. Cn1nc(CN2CCCCC2)c2c1CN(C(=O)Nc1cccc(F)c1)C2  5.68%
83. Cc1cc(=O)[nH]c(-n2nc(-c3ccccc3)cc2N)n1  5.71%
84. COC(=O)c1cccc(S(=O)(=O)NC(=O)c2ccccc2F)c1  5.79%
85. Cc1cc(C2CCCN(C(=O)COc3cccc(F)c3)C2)n[nH]1 (stereo not given)  5.95%
86. O=C(c1cocn1)N1CCC[C@]2(C[C@@H](Oc3ncccc3F)CO2)C1  6.21%
87. CS(=O)(=O)CCn1ccc(NCc2ccc(C#N)cc2)n1  6.56%
88. COCC(O)CN(C)c1cc(C(F)(F)F)nc(-c2cccnc2)n1 (stereo not given)  7.02%
89. CC(C)(C)NC(=O)COc1ccc(Oc2ccccn2)cc1  7.32%
90. CO[C@@H]1CCN(Cc2ccoc2)[C@H]1Cc1ccccc1  7.46%
91. Cc1nc(CN2C[C@@H](NC(=O)C3CCC3)[C@H]3COC[C@H]32)cs1  7.58%
92. CNC(=O)[C@@H]1C[C@H]2CN(Cc3nccs3)C[C@H]2N1C  7.73%
93. CCS(=O)(=O)c1ccc(N2CCC(NC(=O)C(C)SC)CC2)cc1 (stereo not given)  7.99%
94. CC(C)c1nn(C)c(N(C)C)c1CNC1CCN(CC2CC2)CC1  8.96%
95. NC(=O)c1nc2c(s1)CCN(Cc1ccccc1)CC2  9.61%
96. COCC(C)(CCO)NC(=O)Nc1cccc(Br)c1C (stereo not given)  10.5%
97. O=C(N1CCc2ccccc2CC1)C1(O)Cc2ccccc2C1  10.8%
98. Cc1noc(C)c1CCC(=O)N1CCCC(n2ccnc2C)C1 (stereo not given)  10.9%
99. Cc1ccc(OCC2CCCN(c3cc(C(N)=O)ccn3)C2)cc1 (stereo not given)  11.1%
100. O=C(NCCc1nc(-c2cccnc2)no1)c1ccc(C2CCCO2)s1 (stereo not given)  11.2%
101. CN(C1CCN(c2ccccn2)CC1)S(=O)(=O)c1ccc(F)cc1  11.2%
102. Cc1cc(NC(=O)NC(C)CN2CCN(c3ccccc3)CC2)on1 (stereo not given)  11.5%
103. CN(CCn1ccnc1-c1ccccn1)S(C)(=O)=O  12%
104. CC(C)(C)c1cn(C2CCN(C(=O)c3cnccn3)CC2)nn1  14%
105. COc1ccc(CNC(C)c2cccc(Cl)c2)c(OC)c1OC (stereo not given)  14%
106. c1cncc(COCC2CNCc3nccn3C2)c1 (stereo not given)  14.2%
107. CCn1c(C)nnc1CN(C)C1CCN(Cc2cnc(C)cn2)C1 (stereo not given)  14.6%
108. Cc1ccccc1N1CCN(c2ccncn2)C(C)C1 (stereo not given)  22.6%
109. NC(=O)CCC1CCCN(c2ccc3c(Cl)ccnc3c2F)C1 (stereo not given)  29.6%
110. Cc1nc(N2CCCOC(Cn3cccn3)C2)c2sccc2n1 (stereo not given)  35.5%
